Key:
[1] = AUC (0 to infinity) in normal Sprague-Dawley rat at 10 mg/kg, po by HPLC method; assay type: ADME, organism-based; parameters: time infinity, dose 10 mg/kg, route oral; conditions: plasma
Summary of the method: (§1)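 Sprague-Dawley rats: diabetes induced by STZ 65 mg/kg i.p. in citrate buffer pH 4.5 (fasting glucose >11.1 mM at day 7). Insulin group received protamine zinc insulin 5 U/kg s.c. twice daily for 4 weeks. On day 35, overnight-fasted rats got GLB 10 mg/kg orally in 0.5% CMC-Na. Plasma GLB measured by HPLC with fluorescence detection (ex 308/em 360 nm). Non-compartmental analysis; n=6-7.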

[2] = Drug excretion in normal Sprague-Dawley rat bile at 10 mg/kg, po by HPLC method; assay type: ADME, organism-based; parameters: dose 10 mg/kg, route oral; conditions: read-out: Drug excretion
Summary of the method: (§2)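 STZ-diabetic (65 mg/kg i.p.), insulin-treated or control rats were dosed with GLB 10 mg/kg orally on day 35 after overnight fast. Urine and feces were collected in metabolic cages at 6-h intervals to 36 h. For bile, the common bile duct was cannulated under pentobarbital and bile collected to 12 h. GLB measured by HPLC-fluorescence and expressed as % of dose.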

[3] = AUC (0 to infinity) in Sprague-Dawley rat model of streptozotocin-induced diabetes mellitus at 10 mg/kg, po by HPLC method; assay type: ADME, organism-based; parameters: time infinity, dose 10 mg/kg, route oral; conditions: in vivo; summary of the method: as §1
[4] = Mean residence time in normal Sprague-Dawley rat at 10 mg/kg, po by HPLC method; assay type: ADME, organism-based; parameters: dose 10 mg/kg, route oral; conditions: in vivo; summary of the method: as §1
[5] = Apparent oral volume of distribution in normal Sprague-Dawley rat at 10 mg/kg, po by HPLC method; assay type: ADME, organism-based; parameters: dose 10 mg/kg, route oral; conditions: in vivo; summary of the method: as §1
[6] = Half life in normal Sprague-Dawley rat liver microsomes at 4 uM after 60 mins; assay type: ADME
Summary of the method: (§3)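 Liver microsomes (0.5 mg/mL protein) from control, STZ-diabetic or insulin-treated diabetic rats, 0.01 M phosphate buffer pH 7.4, 4 μM GLB (methanol <1%); 5 min preincubation at 37 °C, started with NADPH regenerating system. Stopped with 1 M HCl at 0, 5, 15, 30, 45, 60 min. GLB depletion measured by HPLC-fluorescence. AUC by linear trapezoid; Clapp = initial dose/AUC0-t; t1/2 = 0.693/terminal slope. Triplicate incubations; 4-5 rats.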

[7] = Half life in streptozotocin-induced diabetes mellitus Sprague-Dawley rat liver microsomes at 4 uM after 60 mins; assay type: ADME; summary of the method: as §3
[8] = AUC (0 to 60 mins) in insulin treated streptozotocin-induced diabetes mellitus Sprague-Dawley rat liver microsomes at 4 uM after 60 mins; assay type: ADME; parameters: dose 4 uM, time < 1 hr; summary of the method: as §3
[9] = AUC (0 to t) in normal Sprague-Dawley rat at 10 mg/kg, po by HPLC method; assay type: ADME, organism-based; parameters: dose 10 mg/kg, route oral; conditions: plasma; summary of the method: as §1
[10] = Mean residence time in insulin treated Sprague-Dawley rat model of streptozotocin-induced diabetes mellitus at 10 mg/kg, po by HPLC method; assay type: ADME, organism-based; parameters: dose 10 mg/kg, route oral; conditions: in vivo; summary of the method: as §1
Jejunum [11] = experiment: Drug absorption in streptozotocin-induced diabetes mellitus Sprague-Dawley rat jejunum at 10 ug/ml after 120 mins of in situ single-pass perfusion relative to normal rat; assay type: ADME, tissue-based; conditions: in vivo, 2 h
Summary of the method: (§4)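 In situ single-pass jejunal perfusion in anaesthetized control and STZ-diabetic rats. The segment was preperfused with 0.9% saline at 0.2 mL/min, 37 °C, for 20 min, then perfused with K-H buffer containing GLB 10 μg/mL. Effluent was collected at 15-min intervals after a 30-min steady state. Cumulative absorption was calculated from GLB loss (HPLC); n=5.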

[12] = Cmax in Sprague-Dawley rat model of streptozotocin-induced diabetes mellitus at 10 mg/kg, po by HPLC method; assay type: ADME, organism-based; parameters: dose 10 mg/kg, route oral; conditions: in vivo; summary of the method: as §1
[13] = Drug excretion in normal Sprague-Dawley rat feces at 10 mg/kg, po by HPLC method; assay type: ADME, organism-based; parameters: dose 10 mg/kg, route oral; conditions: faeces, read-out: Drug excretion; summary of the method: as §2
Liver microsome = experiment: Apparent hepatic clearance in streptozotocin-induced diabetes mellitus Sprague-Dawley rat liver microsomes assessed per mg protein at 4 uM after 60 mins; assay type: ADME; conditions: 1 h; summary of the method: as §3
[14] = Terminal elimination half life in insulin treated Sprague-Dawley rat model of streptozotocin-induced diabetes mellitus at 10 mg/kg, po by HPLC method; assay type: ADME, organism-based; parameters: dose 10 mg/kg, route oral; conditions: in vivo, read-out: beta t1/2 (converted)
Summary of the method: (§5)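 Rats given STZ 65 mg/kg i.p. in citrate buffer pH 4.5 (controls got buffer); diabetic if fasting glucose >11.1 mM at day 7; insulin group got protamine zinc insulin 5 U/kg s.c. twice daily for 4 weeks. On day 35, overnight-fasted rats dosed orally with 10 mg/kg in 0.5% CMC-Na; plasma by ethyl acetate extraction, HPLC fluorescence (ex 308/em 360 nm); non-compartmental analysis; n=6-7, mean ± S.D.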

Jejunum [15] = experiment: Drug absorption in normal Sprague-Dawley rat jejunum at 10 ug/ml in presence of 50 to 200 uM BCRP inhibitor novobiocin; assay type: ADME, tissue-based; conditions: in vivo
Summary of the method: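 Normal rats underwent in situ single-pass jejunal perfusion: saline preperfusion at 0.2 mL/min, 37 °C, for 20 min, then K-H buffer with GLB 10 μg/mL with or without novobiocin 50 or 200 μM. Effluent was collected every 15 min. Peff (cm/min) was calculated from GLB loss and the absorptive area of the segment; n=5.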

[16] = AUC (0 to 60 mins) in normal Sprague-Dawley rat liver microsomes at 4 uM after 60 mins; assay type: ADME; parameters: time < 1 hr, dose 4 uM; summary of the method: as §3
[17] = Drug excretion in urine of Sprague-Dawley rat model of streptozotocin-induced diabetes mellitus at 10 mg/kg, po by HPLC method; assay type: ADME, organism-based; parameters: dose 10 mg/kg, route oral; conditions: read-out: Drug excretion; summary of the method: as §2
[18] = Cmax in insulin treated Sprague-Dawley rat model of streptozotocin-induced diabetes mellitus at 10 mg/kg, po by HPLC method; assay type: ADME, organism-based; parameters: dose 10 mg/kg, route oral; conditions: in vivo; summary of the method: as §1
[19] = Drug excretion in normal Sprague-Dawley rat urine at 10 mg/kg, po by HPLC method; assay type: ADME, organism-based; parameters: dose 10 mg/kg, route oral; conditions: read-out: Drug excretion; summary of the method: as §2
Jejunum [20] = experiment: Drug absorption in streptozotocin-induced diabetes mellitus Sprague-Dawley rat jejunum at 10 ug/ml after 30 mins of in situ single-pass perfusion relative to normal rat; assay type: ADME, tissue-based; conditions: in vivo, 0.5 h; summary of the method: as §4
[21] = Cmax in normal Sprague-Dawley rat at 10 mg/kg, po by HPLC method; assay type: ADME, organism-based; parameters: dose 10 mg/kg, route oral; conditions: in vivo; summary of the method: as §1
[22] = Half life in insulin treated streptozotocin-induced diabetes mellitus Sprague-Dawley rat liver microsomes at 4 uM after 60 mins; assay type: ADME; summary of the method: as §3
[23] = Tmax in normal Sprague-Dawley rat at 10 mg/kg, po by HPLC method; assay type: ADME, organism-based; parameters: dose 10 mg/kg, route oral; conditions: in vivo; summary of the method: as §5

In the case of `COc1ccc(Cl)cc1C(=O)NCCc1ccc(S(=O)(=O)NC(=O)NC2CCCCC2)cc1` [GLYBURIDE], the AUC(0-inf) [1] was 2.61 µg·h/mL, the dose excreted [2] was 0.01% and the AUC(0-inf) [3] was 15.2 µg·h/mL. For the same compound, the MRT [4] was 7.23 h, the Vd/F [5] was 25.7 L/kg and the half-life at 4 µM [6] was 0.207 h. It also gave a half-life at 4 µM [7] of 0.526 h, an AUC(0-t) at 1 h, 4 µM [8] of 0.357 µg·h/mL and an AUC(0-t) [9] of 2.35 µg·h/mL. The MRT [10] was 8.15 h, the Drug absorption (Jejunum [11]) was 42% and the Cmax [12] was 1.25 µg/mL. It also gave a dose excreted [13] of 72%, a CLH(app) (Liver microsome) of 52 µL/min/mg and a half-life [14] of 8.18 h. For the same compound, the Drug absorption (Jejunum [15]) was “Active”, the AUC(0-t) at 1 h, 4 µM [16] was 0.307 µg·h/mL and the dose excreted [17] was 0.023%. For the same compound, the Cmax [18] was 0.25 µg/mL, the dose excreted [19] was 0.0042% and the Drug absorption (Jejunum [20]) was 35%. It also gave a Cmax [21] of 0.35 µg/mL, a half-life at 4 µM [22] of 0.211 h and a Tmax [23] of 1.5 h.

Reference: ChEMBL document CHEMBL3525979, “Combined contributions of impaired hepatic CYP2C11 and intestinal breast cancer resistance protein activities and expression to increased oral glibenclamide exposure in rats with streptozotocin-induced diabetes mellitus” (Drug Metab Dispos, 2012)
